In PMC2606940 (The Journal of General Physiology, 2009):
Substitutions are numbered along the chain they refer to. Where two headings read alike, the source gives them in different places.

Tests used:
Assay type in all cases: cell-based
[1] = target: T1, CLC-0 E166C/K519E mutant (E127/K519E) (Torpedo marmorata, UniProt P21564, C212S/E166C/K519E)
T1 sequence (P21564 1-805 E166C/C212S/K519E): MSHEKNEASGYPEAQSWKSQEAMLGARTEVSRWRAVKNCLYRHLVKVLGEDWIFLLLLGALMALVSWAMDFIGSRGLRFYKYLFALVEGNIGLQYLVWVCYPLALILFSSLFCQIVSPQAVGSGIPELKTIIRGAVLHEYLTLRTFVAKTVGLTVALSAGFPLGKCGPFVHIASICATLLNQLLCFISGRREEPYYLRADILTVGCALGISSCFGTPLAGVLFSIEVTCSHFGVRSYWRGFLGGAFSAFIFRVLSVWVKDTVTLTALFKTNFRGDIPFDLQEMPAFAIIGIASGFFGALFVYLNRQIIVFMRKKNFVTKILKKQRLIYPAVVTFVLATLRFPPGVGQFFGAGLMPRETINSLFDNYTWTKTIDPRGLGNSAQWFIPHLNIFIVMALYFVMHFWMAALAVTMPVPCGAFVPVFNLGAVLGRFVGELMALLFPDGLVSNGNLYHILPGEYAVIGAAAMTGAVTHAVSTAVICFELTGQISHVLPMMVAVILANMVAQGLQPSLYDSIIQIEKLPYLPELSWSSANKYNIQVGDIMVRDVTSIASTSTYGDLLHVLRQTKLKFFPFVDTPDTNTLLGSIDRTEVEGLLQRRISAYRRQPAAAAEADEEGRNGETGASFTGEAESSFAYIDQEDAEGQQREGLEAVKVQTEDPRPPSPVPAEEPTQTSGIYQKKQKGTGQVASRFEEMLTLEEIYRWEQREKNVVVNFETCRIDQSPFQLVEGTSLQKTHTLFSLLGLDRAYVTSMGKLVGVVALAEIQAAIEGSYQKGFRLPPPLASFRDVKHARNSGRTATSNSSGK
In short: (§1)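 CLC-0 mutants in the C212S background were transfected into HEK293 cells with lipofectamine and recorded 1–3 d later as excised inside-out patches. Both sides held 130 mM NaCl, 5 mM MgCl2, 10 mM HEPES and 1 mM EGTA, pH 7.4. CPA was perfused continuously onto the cytoplasmic face. Steady-state current over the last 10 ms was normalized to bracketing blocker-free controls and fitted to a Langmuir function for K1/2. Values are mean ± SEM of ~4–6 patches.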

[2] = target: T2, CLC-0 E166I mutant (Torpedo marmorata, UniProt P21564, C212S/E166I); conditions: read-out: Apparent affinity (K1/2)
T2 sequence (P21564 1-805 E166I/C212S): T1 sequence (P21564 1-805 E166C/C212S/K519E) with C166I, E519K
In short: as §1

[3] = target: T3, CLC-0 E166C/E127Q/K519E mutant (Torpedo marmorata, UniProt P21564, C212S/E127Q/E166C/K519E); conditions: read-out: Apparent affinity (K1/2)
T3 sequence (P21564 1-805 E127Q/E166C/C212S/K519E): T1 sequence (P21564 1-805 E166C/C212S/K519E) with E127Q
In short: as §1

With O=C(O)COc1ccc(Cl)cc1 [CPA, p-chlorophenoxy acetate] as the molecule, how does the IC50 ([1]; read-out: Apparent affinity (K1/2), −40 mV) read?
Its IC50 is 730 ± 59 µM.

What about the IC50 ([1]; read-out: Apparent affinity (K1/2), −60 mV) of the same molecule?
Its IC50 is 516 ± 46 µM.

And the IC50 ([1]; read-out: Apparent affinity (K1/2), −80 mV)?
Its IC50 is 377 ± 39 µM.

And the IC50 ([1]; read-out: Apparent affinity (K1/2), −100 mV)?
Its IC50 is 277 ± 37 µM.

And the IC50 ([1]; read-out: Apparent affinity (K1/2), −120 mV)?
Its IC50 is 203 ± 34 µM.

And the IC50 ([1]; read-out: Apparent affinity (K1/2), −140 mV)?
The IC50 was 158 ± 31 µM.

What about the IC50 ([1]; read-out: Apparent affinity (K1/2), −160 mV) of the same molecule?
Its IC50 is 115 ± 25 µM.

And the IC50 ([1]; read-out: K1/2, −140 mV (Fig. 6))?
The IC50 was roughly 160 µM.

What about the apparent kon ([1]; −160 mV) of the same molecule?
The apparent kon was 110000 M⁻¹ s⁻¹.

What about the IC50 ([2]; −40 mV) of the same molecule?
Its IC50 is 1250 ± 230 µM.

What about the IC50 ([2]; −60 mV) of the same molecule?
The IC50 was 683 ± 85 µM.

And the IC50 ([2]; −80 mV)?
The IC50 was 384 ± 41 µM.

And the IC50 ([2]; −100 mV)?
Its IC50 is 220 ± 24 µM.

What about the IC50 ([2]; −120 mV) of the same molecule?
The IC50 was 117 ± 11 µM.

What about the IC50 ([2]; −140 mV) of the same molecule?
The IC50 was 68 ± 8 µM.

And the IC50 ([2]; −160 mV)?
The IC50 was 39 ± 4 µM.

And the IC50 ([3]; −40 mV)?
The IC50 was 586 ± 52 µM.

What about the IC50 ([3]; −60 mV) of the same molecule?
The IC50 was 327 ± 24 µM.

What about the IC50 ([3]; −80 mV) of the same molecule?
Its IC50 is 198 ± 14 µM.

And the IC50 ([3]; −100 mV)?
The IC50 was 123 ± 9 µM.

What about the IC50 ([3]; −120 mV) of the same molecule?
The IC50 was 87 ± 6 µM.

And the IC50 ([3]; −140 mV)?
Its IC50 is 62 ± 5 µM.

What about the IC50 ([3]; −160 mV) of the same molecule?
Its IC50 is 44 ± 5 µM.

For CCCCCCCC(=O)O [octanoate], which IC50 ([2]; −40 mV) is on record?
The IC50 was 218 ± 49 µM.

What about the IC50 ([2]; −60 mV) of the same molecule?
Its IC50 is 136 ± 26 µM.

What about the IC50 ([2]; −80 mV) of the same molecule?
Its IC50 is 79 ± 13 µM.

And the IC50 ([2]; −100 mV)?
The IC50 was 45 ± 7 µM.

And the IC50 ([2]; −120 mV)?
Its IC50 is 26 ± 3 µM.

And the IC50 ([2]; −140 mV)?
The IC50 was 15 ± 2 µM.

And the IC50 ([2]; −160 mV)?
The IC50 was 9 ± 1 µM.
